The source made the active and inactive calls. The rule behind the calls is not given here.
Legend:
[1] = target: T1, Aurora kinase C (Homo sapiens) (UniProt Q9UQB9); experiment: Inhibition of AurC ATP labeling site in human Huh-7 cell lysate at 1 uM by KiNativ Profiling analysis relative to control; format: subcellular
T1 sequence (whole entry): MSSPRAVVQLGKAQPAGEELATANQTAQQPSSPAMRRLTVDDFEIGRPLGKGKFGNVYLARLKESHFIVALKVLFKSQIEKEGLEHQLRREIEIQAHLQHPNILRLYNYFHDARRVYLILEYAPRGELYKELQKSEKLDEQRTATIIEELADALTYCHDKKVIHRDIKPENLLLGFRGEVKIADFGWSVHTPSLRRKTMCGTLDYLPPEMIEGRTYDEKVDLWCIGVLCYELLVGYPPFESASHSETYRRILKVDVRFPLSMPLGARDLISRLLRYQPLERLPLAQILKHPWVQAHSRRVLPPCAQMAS

[2] = target: Serine/threonine-protein kinase MARK2 (Homo sapiens) (UniProt Q7KZI7); experiment: Inhibition of MARK2 Lys2 labeling site harbouring DLKAENLLLDADMNIK in human Huh-7 cell lysate at 1 uM by KiNativ Profiling analysis relative to control; format: subcellular
Serine/threonine-protein kinase MARK2 (Homo sapiens), sequence (Q7KZI7 whole entry): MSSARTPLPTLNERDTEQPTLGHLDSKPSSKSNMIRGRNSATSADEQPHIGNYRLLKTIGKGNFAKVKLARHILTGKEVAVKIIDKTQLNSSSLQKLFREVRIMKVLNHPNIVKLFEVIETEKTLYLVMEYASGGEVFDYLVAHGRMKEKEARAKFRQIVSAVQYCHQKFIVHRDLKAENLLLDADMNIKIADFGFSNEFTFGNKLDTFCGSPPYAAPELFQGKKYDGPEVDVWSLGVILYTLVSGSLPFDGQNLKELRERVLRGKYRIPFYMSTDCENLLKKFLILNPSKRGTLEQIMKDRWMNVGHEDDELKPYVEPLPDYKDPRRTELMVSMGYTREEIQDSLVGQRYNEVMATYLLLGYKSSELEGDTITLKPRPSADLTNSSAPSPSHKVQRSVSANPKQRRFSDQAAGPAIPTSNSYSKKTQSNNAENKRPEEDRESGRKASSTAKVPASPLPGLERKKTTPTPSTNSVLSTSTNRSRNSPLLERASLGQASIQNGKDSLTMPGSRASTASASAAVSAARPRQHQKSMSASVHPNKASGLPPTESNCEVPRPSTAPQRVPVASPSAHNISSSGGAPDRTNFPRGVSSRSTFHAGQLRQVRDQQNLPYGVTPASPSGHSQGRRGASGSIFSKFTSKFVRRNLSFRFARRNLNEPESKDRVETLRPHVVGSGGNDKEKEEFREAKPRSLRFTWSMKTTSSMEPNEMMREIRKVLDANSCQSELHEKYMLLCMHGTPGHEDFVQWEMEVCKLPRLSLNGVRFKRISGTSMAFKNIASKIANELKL

[3] = target: Serine/threonine-protein kinase/endoribonuclease IRE1 (Homo sapiens) (UniProt O75460); experiment: Inhibition of IRE1 Lys2 labeling site in human Huh-7 cells at 1 uM by KiNativ Profiling analysis relative to control; format: cell-based
[4] = target: Mitogen-activated protein kinase kinase kinase 1 (Homo sapiens) (UniProt Q13233); experiment: Inhibition of MAP3K1 Lys2 labeling site in human Huh-7 cells at 1 uM by KiNativ Profiling analysis relative to control; format: cell-based
[5] = target: Misshapen-like kinase 1 (Homo sapiens) (UniProt Q8N4C8); experiment: Inhibition of ZC3 Lys2 labeling site in human A-375 cells at 5 uM by KiNativ Profiling analysis relative to control; format: cell-based
[6] = target: Tyrosine-protein kinase CSK (Homo sapiens, UniProt P41240); experiment: Inhibition of CSK ACT labeling site in human A-375 cells at 5 uM by KiNativ Profiling analysis relative to control; format: cell-based
Tyrosine-protein kinase CSK, sequence (P41240 2-450 limits assumed): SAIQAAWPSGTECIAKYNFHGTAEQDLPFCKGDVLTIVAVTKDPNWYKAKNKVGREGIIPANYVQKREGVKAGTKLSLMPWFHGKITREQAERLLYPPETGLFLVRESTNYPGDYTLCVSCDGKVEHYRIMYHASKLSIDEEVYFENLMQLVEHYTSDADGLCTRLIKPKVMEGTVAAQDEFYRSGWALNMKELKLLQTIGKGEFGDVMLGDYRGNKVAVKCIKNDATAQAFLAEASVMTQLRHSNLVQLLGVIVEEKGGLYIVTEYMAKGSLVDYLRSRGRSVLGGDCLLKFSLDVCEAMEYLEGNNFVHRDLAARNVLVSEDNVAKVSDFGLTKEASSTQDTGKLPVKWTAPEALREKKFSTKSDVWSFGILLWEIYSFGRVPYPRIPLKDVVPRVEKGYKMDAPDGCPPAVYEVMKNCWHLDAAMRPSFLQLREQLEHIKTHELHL

[7] = target: Cyclin-dependent kinase 14 (Homo sapiens) (UniProt O94921); experiment: Inhibition of PFTK1 (unknown origin) at 10 uM by Ambit Kinomescan binding assay relative to control
Cyclin-dependent kinase 14 (Homo sapiens), sequence (O94921 whole entry): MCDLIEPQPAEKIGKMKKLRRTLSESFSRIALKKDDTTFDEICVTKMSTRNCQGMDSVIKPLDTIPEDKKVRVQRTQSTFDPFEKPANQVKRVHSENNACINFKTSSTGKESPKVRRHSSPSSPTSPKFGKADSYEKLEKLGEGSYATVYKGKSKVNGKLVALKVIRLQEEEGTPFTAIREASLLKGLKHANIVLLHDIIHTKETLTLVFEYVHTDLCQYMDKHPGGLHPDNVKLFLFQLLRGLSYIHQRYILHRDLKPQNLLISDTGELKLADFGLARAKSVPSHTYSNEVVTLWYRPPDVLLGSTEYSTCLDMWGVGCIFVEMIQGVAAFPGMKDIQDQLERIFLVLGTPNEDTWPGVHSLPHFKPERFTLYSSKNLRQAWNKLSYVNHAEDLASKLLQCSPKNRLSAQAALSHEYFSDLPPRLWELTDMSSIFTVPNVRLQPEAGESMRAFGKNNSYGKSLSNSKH

[8] = target: Mitogen-activated protein kinase kinase kinase kinase 4 (Homo sapiens, UniProt O95819); experiment: Inhibition of ZC1/HGK Lys2 labeling site in human A-375 cells at 5 uM by KiNativ Profiling analysis relative to control; format: cell-based
Mitogen-activated protein kinase kinase kinase kinase 4, sequence (O95819 2-1239 limits assumed): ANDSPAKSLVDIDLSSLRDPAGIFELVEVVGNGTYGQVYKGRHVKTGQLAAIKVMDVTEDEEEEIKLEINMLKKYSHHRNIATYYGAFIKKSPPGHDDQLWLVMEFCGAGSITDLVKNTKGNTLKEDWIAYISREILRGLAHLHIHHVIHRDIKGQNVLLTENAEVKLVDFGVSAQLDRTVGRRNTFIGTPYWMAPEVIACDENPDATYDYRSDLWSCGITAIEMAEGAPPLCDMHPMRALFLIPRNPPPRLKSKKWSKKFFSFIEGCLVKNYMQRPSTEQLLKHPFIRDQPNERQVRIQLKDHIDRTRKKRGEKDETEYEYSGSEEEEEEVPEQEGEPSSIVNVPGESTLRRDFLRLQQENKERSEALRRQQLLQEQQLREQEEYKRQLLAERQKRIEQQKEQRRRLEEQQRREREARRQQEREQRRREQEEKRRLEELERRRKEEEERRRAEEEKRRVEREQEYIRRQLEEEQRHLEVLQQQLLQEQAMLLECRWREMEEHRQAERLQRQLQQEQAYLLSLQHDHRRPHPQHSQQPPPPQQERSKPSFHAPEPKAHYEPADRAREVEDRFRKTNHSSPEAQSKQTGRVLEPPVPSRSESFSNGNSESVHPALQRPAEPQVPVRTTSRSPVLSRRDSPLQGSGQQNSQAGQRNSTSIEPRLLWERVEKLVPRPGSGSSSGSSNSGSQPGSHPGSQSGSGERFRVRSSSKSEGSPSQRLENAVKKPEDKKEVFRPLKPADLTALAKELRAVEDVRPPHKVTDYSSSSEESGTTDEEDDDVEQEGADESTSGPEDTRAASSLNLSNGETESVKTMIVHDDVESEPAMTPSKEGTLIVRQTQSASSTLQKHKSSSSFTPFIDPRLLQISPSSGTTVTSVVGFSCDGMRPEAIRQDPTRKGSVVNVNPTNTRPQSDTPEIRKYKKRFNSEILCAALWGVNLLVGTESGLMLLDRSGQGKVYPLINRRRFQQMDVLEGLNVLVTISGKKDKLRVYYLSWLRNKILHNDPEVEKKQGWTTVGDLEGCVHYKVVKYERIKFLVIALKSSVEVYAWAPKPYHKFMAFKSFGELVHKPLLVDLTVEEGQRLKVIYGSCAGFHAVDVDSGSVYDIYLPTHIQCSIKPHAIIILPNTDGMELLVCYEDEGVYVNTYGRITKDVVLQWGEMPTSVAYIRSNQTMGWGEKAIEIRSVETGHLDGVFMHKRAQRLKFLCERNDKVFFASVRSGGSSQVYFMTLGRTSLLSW

[9] = target: Mitogen-activated protein kinase 3 (Homo sapiens) (UniProt P27361); experiment: Inhibition of Erk1 Lys2 labeling site harbouring DLKPSNLLINTTCDLK in human A-375 cells at 0.05 uM by KiNativ Profiling analysis relative to control; format: cell-based
Mitogen-activated protein kinase 3 (Homo sapiens), sequence (P27361 whole entry, canonical isoform): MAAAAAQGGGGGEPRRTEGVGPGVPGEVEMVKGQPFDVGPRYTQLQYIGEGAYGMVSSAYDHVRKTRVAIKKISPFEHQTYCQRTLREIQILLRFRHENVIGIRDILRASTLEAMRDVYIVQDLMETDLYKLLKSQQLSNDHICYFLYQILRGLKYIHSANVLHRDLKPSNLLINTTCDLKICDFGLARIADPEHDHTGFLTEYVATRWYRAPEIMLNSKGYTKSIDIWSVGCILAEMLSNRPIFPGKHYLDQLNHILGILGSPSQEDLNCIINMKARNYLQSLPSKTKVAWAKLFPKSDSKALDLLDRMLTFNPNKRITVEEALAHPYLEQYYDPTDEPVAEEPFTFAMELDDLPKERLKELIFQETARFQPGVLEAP

[10] = target: Phosphatidylinositol 4,5-bisphosphate 3-kinase catalytic subunit beta isoform (Homo sapiens) (UniProt P42338); experiment: Inhibition of PIK3CB ATP labeling site in human Huh-7 cells at 10 uM by KiNativ Profiling analysis relative to control; format: cell-based
[11] = target: T2, Serine/threonine-protein kinase TBK1 (Homo sapiens) (UniProt Q9UHD2); experiment: Inhibition of TBK1 K2 labeling site in human Huh-7 cells at 1 uM by KiNativ Profiling analysis relative to control; format: cell-based
T2 sequence (whole entry): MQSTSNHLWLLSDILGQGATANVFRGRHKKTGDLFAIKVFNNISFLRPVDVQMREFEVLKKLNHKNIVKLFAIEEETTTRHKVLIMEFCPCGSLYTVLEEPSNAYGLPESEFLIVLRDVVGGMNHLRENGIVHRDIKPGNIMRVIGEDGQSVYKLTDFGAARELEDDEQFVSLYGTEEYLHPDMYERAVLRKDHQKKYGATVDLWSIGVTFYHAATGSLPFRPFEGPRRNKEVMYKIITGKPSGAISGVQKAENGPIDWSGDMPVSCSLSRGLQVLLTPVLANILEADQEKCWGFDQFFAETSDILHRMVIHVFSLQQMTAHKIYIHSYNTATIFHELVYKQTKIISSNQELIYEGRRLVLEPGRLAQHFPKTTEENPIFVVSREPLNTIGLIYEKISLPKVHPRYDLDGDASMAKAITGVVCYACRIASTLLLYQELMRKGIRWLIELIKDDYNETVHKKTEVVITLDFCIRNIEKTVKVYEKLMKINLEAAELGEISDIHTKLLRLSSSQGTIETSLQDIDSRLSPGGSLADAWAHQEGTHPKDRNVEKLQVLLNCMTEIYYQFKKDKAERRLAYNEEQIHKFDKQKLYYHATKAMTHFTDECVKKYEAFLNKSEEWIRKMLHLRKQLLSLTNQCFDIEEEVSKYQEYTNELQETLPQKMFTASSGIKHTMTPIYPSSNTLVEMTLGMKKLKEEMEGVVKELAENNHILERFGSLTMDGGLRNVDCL

[12] = target: Serine/threonine-protein kinase MARK2 (Homo sapiens) (UniProt Q7KZI7); experiment: Inhibition of MARK2 K1 labeling site harbouring HILTGKEVAVKIIDKTQLNSSSLQK in human Huh-7 cells at 1 uM by KiNativ Profiling analysis relative to control; format: cell-based
[13] = target: PKC alpha and beta-2 (Homo sapiens) (UniProt P17252+P05771); experiment: Inhibition of PKCalpha/beta K2 labeling site in human Huh-7 cells at 1 uM by KiNativ Profiling analysis relative to control; format: cell-based
PKC alpha and beta-2 (Homo sapiens), sequence (P05771 whole entry, looked up, canonical isoform): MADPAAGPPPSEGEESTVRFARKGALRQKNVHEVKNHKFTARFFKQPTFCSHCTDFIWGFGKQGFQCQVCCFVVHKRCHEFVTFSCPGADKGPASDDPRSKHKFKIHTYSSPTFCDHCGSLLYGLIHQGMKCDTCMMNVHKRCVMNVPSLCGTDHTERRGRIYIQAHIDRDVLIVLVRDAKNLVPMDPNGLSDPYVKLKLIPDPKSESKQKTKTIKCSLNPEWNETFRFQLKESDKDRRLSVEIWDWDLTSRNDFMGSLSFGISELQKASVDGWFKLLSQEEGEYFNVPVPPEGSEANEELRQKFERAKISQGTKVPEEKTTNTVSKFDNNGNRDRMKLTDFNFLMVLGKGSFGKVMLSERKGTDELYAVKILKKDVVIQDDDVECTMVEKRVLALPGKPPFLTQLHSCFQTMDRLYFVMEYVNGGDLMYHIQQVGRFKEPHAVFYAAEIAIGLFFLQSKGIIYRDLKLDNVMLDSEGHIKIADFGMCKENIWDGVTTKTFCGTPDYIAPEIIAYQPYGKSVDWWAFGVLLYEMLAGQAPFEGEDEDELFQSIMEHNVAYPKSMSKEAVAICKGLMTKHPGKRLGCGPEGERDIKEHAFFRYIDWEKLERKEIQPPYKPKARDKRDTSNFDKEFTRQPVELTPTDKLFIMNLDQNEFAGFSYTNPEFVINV

[14] = target: Casein kinase I isoform delta (Homo sapiens) (UniProt P48730); experiment: Inhibition of CSNK1D (unknown origin) at 1 uM by Ambit Kinomescan binding assay relative to control
Summary of the method: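 In vitro ATP-site competition binding assay against a panel of over 420 kinases (KinomeScan), with compound tested at 10 or 1 μM.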

[15] = target: MAP/microtubule affinity-regulating kinase 3 (Homo sapiens) (UniProt P27448); experiment: Inhibition of MARK3 Lys1 labeling site in human A-375 cells at 0.5 uM by KiNativ Profiling analysis relative to control; format: cell-based

Work on `CNc1cc(Oc2cc(C(=O)Nc3cc(N4CCN(C)CC4)cc(C(F)(F)F)c3)ccc2C)ncn1` yielded an inhibition [1] of 2.5%, an inhibition [2] of -4.1% and an inhibition [3] of -9.9%. The inhibition [4] was 27%.

`CCN1CCN(Cc2ccc(NC(=O)c3ccc(C)c(Oc4ccnc5[nH]ccc45)c3)cc2C(F)(F)F)CC1` showed an inhibition [5] of 92.7%, an inhibition [6] of 57.7% and an inhibition [7] of 0.4%. The inhibition [8] was 92.7%, the inhibition [9] was 0.9% and the inhibition [10] was “inactive”. For the same molecule, the inhibition [11] was 17.7%, the inhibition [12] was “inactive” and the inhibition [13] was 8.8%.

Molecule `CCN1CCN(Cc2ccc(NC(=O)c3ccc(C)c(/C=C/c4cnc5[nH]ccc5c4OC)c3)cc2C(F)(F)F)CC1` has an inhibition [14] of 84% and an inhibition [15] of 12.3%.
